Tests used:
[1] = molecular target: K‐Ras(G12D) (Homo sapiens, UniProt P01116, G12D); experiment: Nucleotide exchange assay; type: biochemical
Method in brief: (§1)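 SOS1 (final 30.2 nM for G12D, 4.6 nM for wild type) and GTP (1 μM final) follow. Incubated overnight at room temperature, then GDP detection reagent for 1 h. Luminescence read; IC50 from sigmoidal curves.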

[2] = molecular target: K‐Ras wild type protein (Homo sapiens, UniProt P01116); experiment: Nucleotide exchange assay; type: biochemical
Method in brief: as §1

[3] = Control assay for nucleotide exchange assay; conditions: 3 mM compound; percent of control
[4] = tested on: SNU‐1 (G12D); experiment: CellTiter-Glo cell viability assay, SNU-1; type: cell-based; conditions: Homo sapiens, SNU1, 72 h, read-out: Cellular activity IC50, SNU‐1 (G12D)
Method in brief: (§2)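 Cells seeded, then held 24 h at 37 °C/5 % CO2 before test compound in DMSO was added at various concentrations. Plates were incubated a further 72 h at 37 °C, 5 % CO2, humidified. Controls were DMSO vehicle and 10 μM staurosporine. CellTiter-Glo reagent was added at equal volume to the medium, then 2 min shaking and 10 min at room temperature before luminescence (ATP) reading. IC50 from dose-response fit; plates accepted only if Z' ≥0.5, from 16 control values each.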

[5] = tested on: NCI‐H441 (G12 V); experiment: CellTiter-Glo cell viability assay, NCI-H441; type: cell-based; conditions: Homo sapiens, NCI-H441, 72 h, read-out: Cellular activity IC50, NCI‐H441 (G12 V)
Method in brief: as §2

[6] = tested on: HCT15 (G13D); experiment: CellTiter-Glo cell viability assay, HCT15; type: cell-based; conditions: Homo sapiens, HCT-15, 72 h, read-out: Cellular activity IC50, HCT15 (G13D)
Method in brief: as §2

[7] = tested on: H358 (G12 C); experiment: CellTiter-Glo cell viability assay, H358; type: cell-based; conditions: Homo sapiens, NCI-H358, 72 h, read-out: Cellular activity IC50, H358 (G12 C)
Method in brief: as §2

[8] = tested on: A549 (G12S); experiment: CellTiter-Glo cell viability assay, A549; type: cell-based; conditions: Homo sapiens, A549, 72 h, read-out: Cellular activity IC50, A549 (G12S)
Method in brief: as §2

[9] = tested on: pErk in SNU‐1 cells; experiment: HTRF assay of downstream phosphorylation, pErk in SNU-1; type: cell-based; conditions: Homo sapiens, SNU1, read-out: pErk IC50
Method in brief: (§3)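 Test compound was given as a 3-fold 8-point series, top 330 μM final, 1 % DMSO, for 1 h. EGF at 3 nM final was then added for 15 min. Cells were lysed 30 min at room temperature. TR-FRET antibody detection followed after 20 h at room temperature; read-out gave IC50.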

[10] = tested on: tErk in SNU‐1 cells; experiment: HTRF assay, tErk in SNU-1; type: cell-based; conditions: Homo sapiens, SNU1, read-out: tErk IC50
Method in brief: as §3

[11] = tested on: pAkt in SNU‐1 cells; experiment: HTRF assay of downstream phosphorylation, pAkt in SNU-1; type: cell-based; conditions: Homo sapiens, SNU1, read-out: pAkt IC50
Method in brief: as §3

[12] = tested on: tAkt in SNU‐1 cells; experiment: HTRF assay, tAkt in SNU-1; type: cell-based; conditions: Homo sapiens, SNU1, read-out: tAkt IC50
Method in brief: as §3

[13] = tested on: pErk in A375 cells; experiment: HTRF assay of downstream phosphorylation, pErk in A375; type: cell-based; conditions: Homo sapiens, A-375, read-out: pErk IC50
[14] = tested on: tErk in A375 cells; experiment: HTRF assay, tErk in A375; type: cell-based; conditions: Homo sapiens, A-375, read-out: tErk IC50
[15] = tested on: pAkt in A375 cells; experiment: HTRF assay of downstream phosphorylation, pAkt in A375; type: cell-based; conditions: Homo sapiens, A-375, read-out: pAkt IC50
[16] = tested on: tAkt in A375 cells; experiment: HTRF assay, tAkt in A375; type: cell-based; conditions: Homo sapiens, A-375, read-out: tAkt IC50
[17] = Stability in cell culture medium; type: in vitro ADME
[18] = tested on: Ras mutant tumor cell lines; experiment: Tumor cell assays, all tested cell lines; type: cell-based; conditions: read-out: IC50 values for all tested cell lines
Method in brief: as §2

[19] = molecular target: K‐Ras4B (Homo sapiens, UniProt P01116); experiment: NMR titration experiments; type: binding
Method in brief: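 GDP-bound K-Ras4B was titrated with test compound and followed by NMR chemical shift perturbation; KD derived from the titration.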

K‐Ras wild type protein, sequence (P01116 1-188 isoform P01116-2): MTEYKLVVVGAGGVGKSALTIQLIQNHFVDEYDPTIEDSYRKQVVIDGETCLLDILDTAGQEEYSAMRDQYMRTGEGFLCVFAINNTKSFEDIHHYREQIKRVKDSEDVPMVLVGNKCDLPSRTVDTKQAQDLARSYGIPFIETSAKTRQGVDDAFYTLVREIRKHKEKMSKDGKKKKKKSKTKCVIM
K‐Ras(G12D), sequence (P01116 1-188 isoform P01116-2 G12D): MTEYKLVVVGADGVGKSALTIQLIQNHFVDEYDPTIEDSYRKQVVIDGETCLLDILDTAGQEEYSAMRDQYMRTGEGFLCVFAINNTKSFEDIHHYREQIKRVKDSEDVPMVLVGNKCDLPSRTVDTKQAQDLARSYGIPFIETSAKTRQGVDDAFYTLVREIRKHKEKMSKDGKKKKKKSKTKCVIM
K‐Ras4B, sequence (P01116 1-188 isoform P01116-2): as the sequence (P01116 1-188 isoform P01116-2) above

| Structure (SMILES) | IC50 [1] | IC50 [2] | WT %CRTL (3 mM) [3] | IC50 [4] | IC50 [5] | IC50 [6] | IC50 [7] | IC50 [8] | IC50 [9] | IC50 [10] | IC50 [11] | IC50 [12] | IC50 [13] | IC50 [14] | IC50 [15] | IC50 [16] | cell culture medium stability [17] | IC50 [18] | stability in cell culture medium ([17]; 24 h) | Kd [19] |
| --- | --- | --- | --- | --- | --- | --- | --- | --- | --- | --- | --- | --- | --- | --- | --- | --- | --- | --- | --- | --- |
| Oc1ccc(C(=NNc2ccc(F)cc2)c2ccc(O)cc2)cc1 [7 c, 4,4′‐((2‐(4‐Fluorophenyl)hydrazinylidene)‐methylene)diphenol] | 413 ± 28 µM | 1040 ± 427 µM | 83% | 23.7 ± 14.4 µM | 24.7 ± 8.3 µM | 17.6 ± 13.4 µM | 33.7 ± 0.6 µM | 28.7 ± 4.7 µM | 455 µM | > 550 µM | 95.3 µM | > 1000 µM | 415 µM | 491 µM | > 1000 µM | > 1000 µM | 2.2% | 20 to 30 µM |  |  |
| Oc1ccc(C(=NNc2ccc(Cl)cc2)c2ccc(O)cc2)cc1 [7 d, 4,4′‐((2‐(4‐Chlorophenyl)hydrazinylidene)‐methylene)diphenol] | 475 µM | 1300 ± 417 µM | 84% | 31.2 ± 6.8 µM | 29.3 ± 4.1 µM | 27.4 ± 4.5 µM | 40.2 ± 1 µM | 30.1 ± 9 µM |  |  |  |  |  |  |  |  | 0.4% | 20 to 30 µM |  |  |
| Oc1ccc(C(=NNc2ccc(C(F)(F)F)cc2)c2ccc(O)cc2)cc1 [7 e, 4,4′‐((2‐(4‐(Trifluoromethyl)phenyl)‐hydrazinylidene)methylene)diphenol] | 628 ± 170 µM | 1070 ± 312 µM | 90% | 16.7 ± 1.9 µM | 13.4 ± 2.7 µM | 12.5 ± 1.4 µM | 15.1 ± 1.2 µM | 11.9 ± 0.7 µM | 520 µM | > 1000 µM | 431 µM | > 1000 µM | > 1000 µM | > 1000 µM | > 1000 µM | > 1000 µM |  |  | completely stable |  |
| Oc1ccc(C(=NNc2ccccn2)c2ccc(O)cc2)cc1 [7 f, 4,4′‐((2‐(Pyridin‐2‐yl)hydrazinylidene)‐methylene)diphenol] | 1910 ± 98 µM | 2610 ± 225 µM | 98% | 71.1 ± 11.3 µM | 65.8 ± 37.3 µM |  |  | 67 ± 1.8 µM |  |  |  |  |  |  |  |  |  |  |  |  |
| O=S(=O)(NN=C(c1ccc(O)cc1)c1ccc(O)cc1)c1ccccc1 [8 a, N′‐(bis(4‐hydroxyphenyl)methylene)benzene‐sulfonohydrazide] | 1310 ± 389 µM | 1030 ± 371 µM | 91% | 92.1 ± 12 µM | 157 ± 54 µM | 113 ± 13 µM | 109 ± 3 µM | 105 ± 2 µM |  |  |  |  |  |  |  |  |  |  |  |  |
| COc1ccc(S(=O)(=O)NN=C(c2ccc(O)cc2)c2ccc(O)cc2)cc1 [8 b, N′‐(bis(4‐hydroxyphenyl)methylene)‐4‐methoxybenzenesulfonohydrazide] | 1290 ± 307 µM | 1620 ± 565 µM | 89% | 154 ± 30 µM | 260 ± 45 µM | 219 ± 43 µM | 161 ± 9 µM | 184 ± 12 µM |  |  |  |  |  |  |  |  |  |  |  |  |
| O=S(=O)(NN=C(c1ccc(O)cc1)c1ccc(O)cc1)c1ccc(Cl)cc1 [8 c, N′‐(bis(4‐hydroxyphenyl)methylene)‐4‐chlorobenzenesulfonohydrazide] | 583 ± 146 µM | 1050 ± 405 µM | 91% | 81 ± 26.3 µM | 102 ± 16 µM | 85 ± 9.2 µM | 69.8 ± 2.4 µM | 71.3 ± 6.5 µM | 240 µM | > 875 µM | 96.6 µM | 586 µM | 203 µM | 255 µM | > 1000 µM | > 1000 µM |  |  |  |  |
| O=S(=O)(NN=C(c1ccc(O)cc1)c1ccc(O)cc1)c1ccc(Br)cc1 [8 d, N′‐(bis(4‐hydroxyphenyl)methylene)‐4‐bromobenzenesulfonohydrazide] | 850 ± 120 µM | 2220 ± 519 µM | 93% | 88.7 ± 23.9 µM | 105 ± 8 µM | 96.6 ± 14.5 µM | 82.8 ± 8.4 µM | 91.8 ± 7.4 µM |  |  |  |  |  |  |  |  |  |  |  |  |
| O=[N+]([O-])c1ccc(S(=O)(=O)NN=C(c2ccc(O)cc2)c2ccc(O)cc2)cc1 [8 e, N′‐(bis(4‐hydroxyphenyl)methylene)‐4‐nitrobenzenesulfonohydrazide] | 255 µM | 298 ± 196 µM |  | 46.8 ± 1.7 µM | 58.4 ± 6.9 µM | 51.1 ± 1.2 µM | 49.2 ± 0.9 µM | 49.8 ± 2.1 µM |  |  |  |  |  |  |  |  |  |  |  |  |
| O=S(=O)(NN=C(c1ccc(O)cc1)c1ccc(O)cc1)c1ccc(OC(F)(F)F)cc1 [8 f, N′‐(bis(4‐hydroxyphenyl)methylene)‐4‐(trifluoromethoxy)benzenesulfonohydrazide] | 858 ± 55 µM | 1650 ± 731 µM | 92% | 110 ± 24 µM | 179 ± 43 µM | 112 ± 10 µM | 104 ± 3 µM | 111 ± 10 µM |  |  |  |  |  |  |  |  |  |  |  |  |
| N#Cc1ccc(S(=O)(=O)NN=C(c2ccc(O)cc2)c2ccc(O)cc2)cc1 [8 g, N′‐(bis(4‐hydroxyphenyl)methylene)‐4‐cyanobenzenesulfonohydrazide] | > 3000 µM | 1500 ± 572 µM | 86% | > 30 µM | > 30 µM | > 30 µM | > 30 µM | > 30 µM |  |  |  |  |  |  |  |  |  |  |  |  |
| O=C(c1ccc(O)cc1)c1ccc(O)cc1 [compound 9, 4,4’‐Dihydroxybenzophenone, reference compound] | 1210 ± 116 µM | 1330 ± 104 µM |  | 187 ± 19 µM | > 300 µM |  |  | > 300 µM |  |  |  |  |  |  |  |  |  |  |  | 9100 ± 3900 µM |
| O=C(NN=C(c1ccc(O)cc1)c1ccc(O)cc1)c1ccccc1 [compound 10, N′‐(Bis(4‐hydroxyphenyl)methylene)‐benzohydrazide] | > 3000 µM | > 3000 µM | 93% | 173 ± 1 µM | 158 ± 3 µM |  |  | 112 ± 3 µM |  |  |  |  |  |  |  |  |  |  |  |  |
| O=C(c1nc2cc(O)ccc2[nH]1)c1cc2cccc(O)c2o1 [compound 13, (5‐Hydroxy‐1H‐benzo[d]imidazol‐2‐yl)(7‐hydroxybenzofuran‐ 2‐yl)methanone] | 409 ± 32 µM | 334 ± 5 µM |  | 52.7 ± 0.3 µM | 54.5 ± 0.2 µM |  |  |  |  |  |  |  |  |  |  |  |  |  |  |  |
